Assay results published in ChEMBL document CHEMBL3351414, “Novel 9'-substituted-noscapines: synthesis with Suzuki cross-coupling, structure elucidation and biological evaluation” (Eur J Med Chem, 2014).
Active and inactive are the calls of the source. No cut-off for these calls is given here.

Experiments:
[1] = Antiproliferative activity against human SEM cells assessed as reduction in cell viability after 72 hrs by MTT assay; format: functional, cell-based
Summary of the method: (§1)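 Cells kept in RPMI-1640 (Jurkat, SEM, RS4;11) or DMEM (A549, HeLa, IGROV-1, HT-29) with 10% FBS plus penicillin/streptomycin. 8×10^3 cells per well were left 18 h at 37 °C in 5% CO2. Medium was then replaced with fresh medium holding graded compound concentrations from 10 mM DMSO stocks. Cells were incubated 72 h and viability read by MTT. IC50 is the mean ± SEM from dose–response curves of at least three independent experiments.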

HeLa [2] = test: Induction of apoptosis in human HeLa cells assessed as PARP cleavage at 25 uM after 24 to 48 hrs by Western blot analysis; format: functional, cell-based
Summary of the method: (§2)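 HeLa cells treated 24 or 48 h at 25 µM, then lysed. 20 µg protein per lane was run on SDS-PAGE and transferred to PVDF. Membranes were probed 2 h at room temperature for cleaved caspase-9, caspase-3, cleaved PARP, Bcl-2, Mcl-1 or Bax, with peroxidase secondary antibody and ECL. β-Actin reprobe served as loading control.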

HeLa [3] = test: Induction of apoptosis in human HeLa cells assessed as mitochondrial membrane depolarization at 6.2 to 50 uM using JC-1 staining-based fluorescence assay; format: functional, cell-based; settings: TDE = time-dependent effect
Summary of the method: (§3)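 Mitochondrial membrane potential was read with the JC-1 dye in HeLa cells after 24 or 48 h at graded concentrations. Data are mean ± SEM of three independent experiments.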

HeLa [4] = test: Induction of apoptosis in human HeLa cells assessed as early apoptotic cells at 25 uM after 24 hrs using Annexin-V/PI staining by flow cytometry (reference value: 5.26 %); format: functional
HeLa [5] = test: Cell cycle arrest in human HeLa cells assessed as accumulation at G2/M phase after 24 hrs by flow cytometry; format: functional, cell-based
Summary of the method: (§4)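 5×10^5 HeLa or Jurkat cells exposed to graded compound concentrations for 24 h. Cells were fixed in ice-cold 70% ethanol, lysed with RNase A/0.1% Triton X-100 buffer and stained with propidium iodide. DNA content was read by flow cytometry. Phase percentages are mean ± SEM of three independent experiments.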

HeLa [6] = test: Effect on cell morphology in human HeLa cells at 25 uM after 24 hrs using phalloidin staining by confocal microscopy; format: functional, cell-based
Summary of the method: (§5)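 After 24 h at 25 µM, HeLa cells were stained with anti-PCM1 and Alexa-conjugated secondary antibody, with phalloidin-tetramethylrhodamine B for actin and DAPI for nuclei. Cells were imaged by confocal microscopy at 60×.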

HeLa [7] = test: Induction of apoptosis in human HeLa cells assessed as ROS production at 6.2 to 50 uM after 24 to 48 hrs using H2-DCFDA -based flow cytometry relative to control; format: functional, cell-based
Summary of the method: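 HeLa cells incubated 24 or 48 h at the indicated concentrations, stained with H2-DCFDA and analysed by flow cytometry. Data are mean ± SEM of three independent experiments.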

PBL = test: Cytotoxicity against PHA-stimulated human PBLs assessed as reduction in cell growth; format: cell-based
Summary of the method: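 Peripheral blood lymphocytes from healthy donors, tested either resting (no PHA) or PHA-stimulated. Value is the concentration reducing cell growth by 50%, mean ± SEM of three separate experiments.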

HeLa [8] = test: Induction of apoptosis in human HeLa cells assessed as viable cells at 25 uM after 24 hrs using Annexin-V/PI staining by flow cytometry (reference value: 86.7 %); format: functional; settings: read-out: Activity
HeLa [9] = test: Induction of apoptosis in human HeLa cells assessed as reduction in Mcl-1 expression at 25 uM after 24 hrs by Western blot analysis; format: functional, cell-based; summary of the method: as §2
HeLa [10] = test: Induction of apoptosis in human HeLa cells assessed as mitochondrial membrane depolarization after 24 to 48 hrs using JC-1 staining-based fluorescence assay; format: functional, cell-based; summary of the method: as §3
HeLa [11] = test: Effect on cell morphology in human HeLa cells assessed as disorganization of actin filament at 25 uM after 24 hrs by confocal microscopy relative to control; format: functional, cell-based; summary of the method: as §5
HeLa [12] = test: Downregulation of phosphorylated form of cdc25c protein level in human HeLa cells at 25 uM after 24 hrs by Western blot analysis; format: functional, cell-based
Summary of the method: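 HeLa cells treated 24 or 48 h at 25 µM, then washed in PBS and lysed 30 min on ice. 20 µg protein per lane was resolved on 7.5–15% SDS-PAGE and blotted to PVDF. Blots were probed for cyclin B, p-cdc2 Tyr15, cdc25C and γH2A.X, with β-actin reprobe as loading control and ECL detection.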

HeLa [13] = test: Induction of apoptosis in human HeLa cells at 6.2 to 50 uM using Annexin-V/PI staining by flow cytometry; format: functional, cell-based; settings: TDE = time-dependent effect
HeLa [14] = test: Induction of apoptosis in human HeLa cells assessed as late necrotic cells at 25 uM after 24 hrs using Annexin-V/PI staining by flow cytometry (reference value: 3.70 %); format: functional
HeLa [15] = test: Induction of apoptosis in human HeLa cells assessed as reduction in Bcl-2 expression at 25 uM after 24 hrs by Western blot analysis; format: functional, cell-based; summary of the method: as §2
HeLa [16] = test: Induction of apoptosis in human HeLa cells assessed as reduction in Bcl-2 expression at 25 uM after 48 hrs by Western blot analysis; format: functional, cell-based; summary of the method: as §2
Jurkat [17] = test: Cell cycle arrest in human Jurkat cells assessed as accumulation at G2/M phase after 24 hrs by flow cytometry; format: functional, cell-based; summary of the method: as §4
Tubulin [18] = target: T1, Tubulin (Bos taurus, UniProt Q6B856+Q862L2+Q862F3); test: Inhibition of bovine brain tubulin assessed as extent of assembly preincubated for 15 mins by turbidimetry
Summary of the method: (§6)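 Bovine brain tubulin at 10 µM (1.0 mg/mL) in 0.8 M monosodium glutamate pH 6.6 with 4% DMSO and varying compound was preincubated 15 min at 30 °C, then chilled. GTP was added to 0.4 mM final and the temperature jumped from 0 to 30 °C. Turbidity was followed at 350 nm, scoring either maximum rate or extent of assembly at 20 min.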

HeLa [19] = test: Induction of apoptosis in human HeLa cells assessed as caspase 3 cleavage at 25 uM after 24 to 48 hrs by Western blot analysis; format: functional, cell-based; summary of the method: as §2
HeLa [20] = test: Cell cycle arrest in human HeLa cells assessed as accumulation at G2/M phase at 25 uM after 24 hrs by flow cytometry; format: functional; summary of the method: as §4
Tubulin [21] = target: T1, Tubulin; test: Inhibition of bovine brain tubulin assessed as rate of assembly preincubated for 15 mins by turbidimetry; summary of the method: as §6
Jurkat [22] = test: Antiproliferative activity against human Jurkat cells assessed as reduction in cell viability after 72 hrs by MTT assay; format: functional, cell-based; summary of the method: as §1
HeLa [23] = test: Induction of apoptosis in human HeLa cells after 24 to 48 hrs using Annexin-V/PI staining by flow cytometry; format: functional, cell-based
HeLa [24] = test: Induction of apoptosis in human HeLa cells assessed as reduction in Mcl-1 expression at 25 uM after 48 hrs by Western blot analysis; format: functional, cell-based; summary of the method: as §2
HeLa [25] = test: Antiproliferative activity against human HeLa cells assessed as reduction in cell viability after 72 hrs by MTT assay; format: functional, cell-based; summary of the method: as §1
IGROV-1 = test: Antiproliferative activity against human IGROV1 cells assessed as reduction in cell viability after 72 hrs by MTT assay; format: functional, cell-based; settings: IGROV-1, 72 h; summary of the method: as §1
[26] = Antiproliferative activity against human RS4:11 cells assessed as reduction in cell viability after 72 hrs by MTT assay; format: functional, cell-based; settings: RS4-11, 72 h; summary of the method: as §1
HT-29 = test: Antiproliferative activity against human HT-29 cells assessed as reduction in cell viability after 72 hrs by MTT assay; format: functional, cell-based; settings: HT-29, 72 h; summary of the method: as §1

| SMILES | IC50 [1] | Activity (HeLa [2]) | Activity (HeLa [3]) | Activity (HeLa [4]) | Activity (HeLa [5]) | Activity (HeLa [6]) | Activity (HeLa [7]) | IC50 (PBL) | viability at 25 µM (HeLa [8]) | Activity (HeLa [9]) | Activity (HeLa [10]) | Activity (HeLa [11]) | Activity (HeLa [12]) | Activity (HeLa [13]) | Activity (HeLa [14]) | Activity (HeLa [15]) | Activity (HeLa [16]) | Activity (Jurkat [17]) | IC50 (Tubulin [18]) | Activity (HeLa [19]) | other results |
| --- | --- | --- | --- | --- | --- | --- | --- | --- | --- | --- | --- | --- | --- | --- | --- | --- | --- | --- | --- | --- | --- |
| COc1ccc2c(c1OC)C(=O)O[C@@H]2[C@H]1c2c(c(-c3ccc(C)cc3)c3c(c2OC)OCO3)CCN1C | 7.4 µM | Active | tde | 14.3% | Dose-dependent effect | Active | Active | > 200 µM | 5.88% | inactive | Dose-dependent effect | Active | Active | tde | 11.1% | inactive | Active | Dose-dependent effect | 120 µM | Active | Activity (HeLa [20]): >80%; IC50 (Tubulin [21]): 45 µM; IC50 (Jurkat [22]): 5.1 µM; Activity (HeLa [23]): Dose-dependent effect; Activity (HeLa [24]): Active; IC50 (HeLa [25]): 12.8 µM; IC50 (IGROV-1): 66.3 µM; IC50 [26]: 16.4 µM; IC50 (HT-29): 24.9 µM |
| COc1ccc2c(c1OC)C(=O)O[C@@H]2[C@H]1c2c(c(Br)c3c(c2OC)OCO3)CCN1C | 1.8 µM | Active | tde | 57.3% | Dose-dependent effect | Active | Active | 92.2 µM | 76.8% | Active | Dose-dependent effect | Active | Active | tde | 53.7% | Active | Active | Dose-dependent effect | > 400 µM | Active | Activity (HeLa [20]): >80%; IC50 (Tubulin [21]): > 400 µM; IC50 (Jurkat [22]): 3 µM; Activity (HeLa [23]): Dose-dependent effect; Activity (HeLa [24]): Active; IC50 (HeLa [25]): 2.6 µM; IC50 (IGROV-1): 78.2 µM; IC50 [26]: 1.4 µM; IC50 (HT-29): 18.7 µM |
| COc1ccc2c(c1OC)C(=O)O[C@@H]2[C@H]1c2c(c(C)c3c(c2OC)OCO3)CCN1C | 4.3 µM | Active | tde | 12.5% | Dose-dependent effect | Active | Active | > 200 µM | 9.8% | Active | Dose-dependent effect | Active | Active | tde | 17.1% | Active | Active | Dose-dependent effect | > 400 µM | Active | Activity (HeLa [20]): >80%; IC50 (Tubulin [21]): 220 µM; IC50 (Jurkat [22]): 5.9 µM; Activity (HeLa [23]): Dose-dependent effect; Activity (HeLa [24]): Active; IC50 (HeLa [25]): 5.2 µM; IC50 (IGROV-1): 62.4 µM; IC50 [26]: 15.8 µM; IC50 (HT-29): 34 µM |
